These results are taken from ChEMBL document CHEMBL1127706, “HIV-inhibitory natural products. 11. Comparative studies of sulfated sterols from marine invertebrates” (J Med Chem, 1994).

The test system of assay [1] is CCRF-CEM. Description: Effective concentration for cytoprotective effect against HIV-1 infection in CEM cells; No protection of cells to HIV-induced Killing. It is filed as functional, cell-based, Homo sapiens. In a few lines: (§1)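 CEM-SS cells in RPMI 1640 without phenol red (5% FBS, 2 mM L-glutamine, gentamicin), resuspended at 1×10^5 cells/mL, infected with HIV-1 RF at MOI 0.01-0.05. Sterols dissolved in DMSO, serially diluted in medium (final DMSO ≤1%), top concentration 100 μg/mL. Incubated 6 days at 37 °C, 5% CO2. Cytoprotection read by XTT tetrazolium viability, relative to uninfected untreated controls.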

Assay [2] has as its system CCRF-CEM. Description: Effective concentration was tested for cytoprotective effect against HIV-2 CBL 20 strain infection in CEM cells. The format is functional, cell-based. The following applies: Homo sapiens. In a few lines: (§2)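 HIV-2 strain CBL20 infection of CEM cells at MOI 0.01-0.05. Sterols in DMSO, diluted in complete medium (final DMSO ≤1%), maximum 100 μg/mL. Uninfected CEM-SS controls run for toxicity. XTT viability read after 6 days in culture at 37 °C, 5% CO2. Protection expressed as percent of uninfected, untreated controls.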

Assay [3] relates to Human immunodeficiency virus 2. Description: Inhibition of HIV-2 (CBL20) nediated cytotoxicity in CEM (human leukemia) cells. The settings on record: Human immunodeficiency virus 2, CCRF-CEM.
Assay [4] has as its system Human immunodeficiency virus 1. Description: Inhibition of HIV-1 mediated cytotoxicity in CEM (human leukemia) cells. It is filed as functional, organism-based. The settings on record: Human immunodeficiency virus 1, CCRF-CEM. In a few lines: as §1
For assay [5], the system named is CCRF-CEM. Description: Effective concentration was tested for cytoprotective effect against HIV-1 infection in CEM cells. The format is functional, cell-based. The following applies: Homo sapiens. In a few lines:
as §1

Assay [6] has as its system CCRF-CEM. The assay is described as follows: Effective concentration for cytoprotective effect against HIV-2 CBL 20 strain infection in CEM cells; No protection of cells to HIV-induced Killing. It is filed as functional, cell-based, Homo sapiens. Summed up:
as §2

Assay [7] deals with CCRF-CEM. The assay is described as follows: Inhibitory concentration for cytoprotective effect against HIV-1 infection in CEM cells. The following applies: Homo sapiens. The format is functional, cell-based. In a few lines:
as §1

Assay [8] deals with CCRF-CEM. The assay is described as follows: Effective concentration for cytoprotective effect against HIV-2 infection in CEM cells; No protection of cells to HIV-induced Killing. The format is functional, cell-based. The following applies: Homo sapiens. In a few lines:
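Anticytopathicity test against HIV-2 strain ROD in CEM cells at MOI 0.01-0.05. Cells were held in RPMI 1640 with 5% FBS, and sterols were given from DMSO stocks (final DMSO ≤1%), up to 100 μg/mL. Cultures ran 6 days at 37 °C. Protection from viral killing was scored as percent, with host-cell cytotoxicity assessed in parallel.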

Bounds are passed on as bounds.

For `CC(C)CCC[C@@H](COS(=O)(=O)[O-])[C@H]1CCC2C3CC=C4[C@H](O)[C@H](OS(=O)(=O)[O-])[C@H](O)C[C@]4(C)C3CC[C@@]21C.[Na+].[Na+]` (some centres undefined), the concentration for a half-maximal effect (EC50) result in assay [1] is given as “No protection”.
Consider `CC(C)CC[C@@H](O)[C@@H](C)[C@H]1CCC2C3C[C@H](OS(=O)(=O)O)C4C[C@@H](OS(=O)(=O)O)CC[C@]4(C)C3=CC[C@@]21C` (some centres undefined), for which the EC50 came out at 128 µM in assay [2] and 19 µM in assay [5]. In addition, the IC50 in assay [3] and in assay [4] was greater than 161 µM in each case.
As for `CC(C)C(CCOS(=O)(=O)[O-])CC[C@@H](C)[C@H]1[C@@H](O)[C@H](O)C2[C@]3(O)C[C@@H](O)[C@@]4(O)C[C@@H](O)CC[C@]4(C)C3CC[C@@]21C.[Na+]` (some centres undefined), the concentration giving a half-maximal response (EC50) entry in assay [6] and in assay [1] was “No protection” throughout. The IC50 in assay [3] and in assay [4] was greater than 164 µM in each case.
On to `CC(C)CCC[C@@H](COS(=O)(=O)O)[C@H]1CCC2C3CC=C4C[C@H](O)[C@@H](OS(=O)(=O)O)C[C@]4(C)C3CC[C@@]21C` (some centres undefined), for which the half-inhibitory concentration (IC50) in assay [3] and in assay [4] was greater than 161 µM in each case. Moreover, the midpoint of the response in assay [5], the EC50, lay at 97 µM.
Regarding `C=C(C)CCC[C@@H](COS(=O)(=O)O)[C@H]1CC[C@H]2[C@@H]3CC[C@]4(O)[C@H](O)[C@H](OS(=O)(=O)O)CC[C@]4(C)[C@H]3CC[C@]12C`, the results for the concentration giving a half-maximal response (EC50) in assay [2] and in assay [5] were 39 µM and 86 µM, respectively. Besides, the IC50 in assay [3] and in assay [4] was greater than 157 µM each time.
Take `CC(C)CCC[C@@H](COS(=O)(=O)O)[C@H]1CC[C@H]2[C@@H]3CCC4[C@H](O)[C@H](OS(=O)(=O)O)CC[C@]4(C)[C@H]3[C@@H](O)C[C@]12C` (some centres undefined): the EC50 was determined as 110 µM in assay [2] and 157 µM in assay [5]. Further, the IC50 in assay [3] is greater than 157 µM; in assay [4], greater than 313 µM.
On to `CC(C)[C@H](CC[C@@H](C)[C@H]1C[C@H](OS(=O)(=O)[O-])[C@H]2[C@@H]3[C@H](O)[C@H](O)C4C[C@@H](O)CC[C@]4(C)[C@H]3CC[C@@]21C)OC1OCC(O)C(O)C1O.[Na+]` (some centres undefined), for which the IC50 was greater than 123 µM in assay [7] and 69 µM in assay [3]. The EC50 result in assay [6] and in assay [1] was “No protection” in each case.
Consider `CC(C)C(C)CC[C@@H](C)[C@H]1CC[C@H]2[C@@H]3C[C@H](OS(=O)(=O)O)C4C[C@H](OS(=O)(=O)O)[C@@H](OS(=O)(=O)O)C[C@]4(C)[C@H]3CC[C@]12C` (some centres undefined), for which the EC50 in assay [2] came to 2 µM; in assay [5], 6 µM. The 50% inhibitory concentration (IC50) in assay [3] and in assay [4] was 56 µM each time.
In the case of `CC(CC[C@@H](C)[C@H]1CC[C@H]2[C@@H]3C[C@H](OS(=O)(=O)O)C4C[C@H](OS(=O)(=O)O)[C@@H](OS(=O)(=O)O)C[C@]4(C)[C@H]3CC[C@]12C)C(C)(C)C` (some centres undefined), the EC50 in assay [2] came to 3 µM; in assay [5] it was 6 µM. The IC50 in assay [3] and in assay [4] was 41 µM each time.
With `CCC(C)(C)C(C)CC[C@@H](C)[C@H]1CC[C@H]2[C@@H]3C[C@H](OS(=O)(=O)O)C4C[C@H](OS(=O)(=O)O)[C@@H](OS(=O)(=O)O)C[C@]4(C)[C@H]3CC[C@]12C` (some centres undefined), the EC50 was 7 µM in assay [2] and 3 µM in assay [5]. Also, the half-inhibitory concentration (IC50) in assay [3] came to 94 µM; in assay [4], 17 µM.
Taken in the same sequence, the figures for `C=C(C)CCC[C@@H](COS(=O)(=O)O)[C@H]1CC[C@H]2[C@@H]3CCC4[C@H](O)[C@H](OS(=O)(=O)O)CC[C@]4(C)[C@H]3CC[C@]12C` (some centres undefined) were 161 µM, 97 µM, greater than 161 µM and greater than 161 µM.
For the compound `C[C@H](CCC(=O)NC(CO)CS(=O)(=O)O)[C@H]1[C@@H](O)[C@H](O)[C@H]2[C@@H]3C[C@@H](O)[C@@]4(O)C[C@@H](O)CC[C@]4(C)[C@H]3CC[C@]12C` (some centres undefined), the concentration for a half-maximal effect (EC50) entry in assay [6] and in assay [1] was “No protection” each time. Further, the IC50 in assay [3] and in assay [4] was greater than 174 µM throughout.
In turn, `CC(C)CC[C@@H](O)[C@@H](C)[C@H]1CC[C@H]2[C@@H]3C[C@H](OS(=O)(=O)O)C4C[C@@H](OS(=O)(=O)O)CC[C@]4(C)[C@H]3CC[C@]12C` (some centres undefined) returned an IC50 in assay [4] greater than 160 µM. This compound displayed a concentration giving a half-maximal response (EC50) in assay [5] of 48 µM.
For the compound `CC(=O)O[C@@H]1C[C@H]2[C@@H]3C[C@H](OP(=O)([O-])OC4OC(CO)C(O)C(O)C4O)C4C[C@@H](OS(=O)(=O)[O-])CC[C@]4(C)[C@H]3CC[C@]2(C)[C@H]1[C@H](C)CCCC(C)C.[Na+].[Na+]` (some centres undefined), the EC50 was 13 µM in assay [8] and “No protection” in assay [1]. Further, the IC50 in assay [3] and in assay [4] was greater than 125 µM in each case.
`CC(C)CCC[C@@H](COS(=O)(=O)O)[C@H]1CC[C@H]2[C@@H]3CCC4[C@H](O)[C@H](OS(=O)(=O)O)CC[C@]4(C)[C@H]3[C@@H](O)[C@@H](O)[C@]12C` (some centres undefined): the EC50 in assay [2] is 107 µM; in assay [5], 122 µM. The IC50 in assay [3] and in assay [4] was greater than 152 µM in each case.
`CC(=O)O[C@H](CCC(C)C)[C@@H](C)[C@H]1CC[C@H]2[C@@H]3C[C@H](OS(=O)(=O)O)C4C[C@@H](OS(=O)(=O)O)CC[C@]4(C)[C@H]3CC[C@]12C` (some centres undefined) showed an IC50 in assay [4] greater than 149 µM. Moreover, the EC50 in assay [5] turned out to be 13 µM.
In the case of `CC(C)[C@H](CC[C@@H](C)[C@H]1C[C@H](OS(=O)(=O)[O-])[C@H]2[C@@H]3C[C@H](O)C4C[C@@H](O)CC[C@]4(C)[C@H]3CC[C@@]21C)OC1OCC(O)C(O)C1O.[Na+]` (some centres undefined), the 50% effective concentration (EC50) result in assay [6] and in assay [1] was “No protection” each time. Further, the IC50 in assay [3] and in assay [4] was greater than 126 µM each time.
`CC(C)C1(CC[C@@H](C)[C@H]2CC[C@@]3(C)C4C[C@H](OS(=O)(=O)O)C5C[C@H](OS(=O)(=O)O)[C@@H](OS(=O)(=O)O)C[C@]5(C)C4=CC[C@]23C)CC1C` (some centres undefined): the EC50 in assay [2] was 8 µM; in assay [5], 13 µM. The IC50 in assay [3] was 51 µM; in assay [4], greater than 128 µM.
Take `COC1([C@@H]2C=C3[C@H](O)C[C@]4(O)C(CC[C@@]5(C)C4[C@@H](OS(=O)(=O)[O-])[C@H](O)[C@@H]5[C@H](C)/C=C/[C@H](CO)C(C)C)[C@@]3(C)CC2)OCC(O)C(O)C1O.[Na+]` (some centres undefined): the results for the IC50 in assay [3] and in assay [4] were greater than 64 µM and 64 µM, respectively. Moreover, in assay [1], the EC50 result is reported as “No protection”.
In the case of `CC(C)CCC[C@@H](COS(=O)(=O)O)[C@H]1CCC2C3CC=C4[C@@H](O)[C@H](OS(=O)(=O)O)CC[C@]4(C)C3CC[C@@]21C` (some centres undefined), the EC50 in assay [2] was 80 µM; in assay [5], 241 µM. Further, the results for the half-maximal inhibitory concentration (IC50) in assay [3] and in assay [4] were greater than 161 µM and greater than 322 µM, respectively.
Regarding `CC(=O)O[C@H](CCC(C)C)[C@@H](C)[C@H]1CCC2C3C[C@H](OS(=O)(=O)O)C4C[C@@H](OS(=O)(=O)O)CC[C@]4(C)C3=CC[C@@]21C` (some centres undefined), the values for the EC50 in assay [2] and in assay [5] were 3 µM and 18 µM, respectively. The IC50 in assay [3] and in assay [4] was greater than 150 µM throughout.
For `CC(C)CCC[C@@H](COS(=O)(=O)O)[C@H]1CC[C@H]2[C@@H]3CC[C@H]4C[C@H](OS(=O)(=O)O)CC[C@]4(C)[C@H]3CC[C@]12C`, the EC50 in assay [2] is greater than 63 µM; in assay [5], 164 µM. Further, the IC50 in assay [3] was greater than 156 µM; in assay [4] it was greater than 312 µM.

The term EC50 denotes the concentration needed to bring the measured effect to its halfway point. Low readings indicate greater potency, high ones weaker potency. The term IC50 denotes the concentration that inhibits the measured activity by half.
